The record followed here is ChEMBL document CHEMBL1208693, “Synthesis and evaluation of novel antifungal agents-quinoline and pyridine amide derivatives” (2010).

Holding throughout (format): functional
In one assay the test system is Aspergillus fumigatus. As to the kind of experiment: Antifungal activity against Aspergillus fumigatus Tsukuba after 2 days by broth-microdilution method. The conditions noted are these: 48 h. In outline: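 CLSI M38-A2 broth microdilution, slightly modified. Conidia came from a one-week PDA culture at 35 °C and were stored at −80 °C. Inoculum was 2×10^3–2×10^4 conidia/mL. Compounds were serially twofold diluted from DMSO stock to final concentrations of 0.05–200 µg/mL; the control was 1% DMSO. Plates were incubated at 35 °C for 2 days. MIC was the lowest concentration giving a visually prominent turbidity decrease versus control.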

The test system of assay [1] is Candida albicans. As to the kind of experiment: Antifungal activity against Candida albicans E81022 after 2 days by broth-microdilution method. Conditions: E81022, 48 h. In outline: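 Yeast broth microdilution following CLSI M27-A3, slightly modified. Cells were subcultured in Sabouraud dextrose broth at 35 °C for 1–2 days, then inoculated at 2×10^3–2×10^4 cells/mL. Compounds in twofold DMSO dilutions gave final concentrations of 0.05–200 µg/mL; the control was 1% DMSO. Incubation was 35 °C for 2 days. MIC was the lowest concentration with a visually prominent turbidity drop relative to control.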
A general note: Dilution methods test growth across graded concentrations, often in twofold steps.

Assay [2] deals with Candida albicans. As to the kind of experiment: Ratio of compound MIC to Amphotericin B MIC for Candida albicans E81022.
Assay [3] concerns Saccharomyces cerevisiae. As to the kind of experiment: Ratio of MIC for Saccharomyces cerevisiae KE744 to Saccharomyces cerevisiae KE743 overexpressing GWT1. Summed up:
(§1)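 Broth microdilution (modified CLSI M27-A3) on S. cerevisiae KE743 (control) and KE744 (GWT1 overexpressed from GAPDH promoter), precultured in SD ura- at 30 °C for 1–2 days. Inoculum 2 × 10^3–2 × 10^4 cells/ml. Twofold dilutions at 0.05–200 µg/mL final, from DMSO; 1% DMSO control. Incubated 30 °C, 2 days. MIC is the lowest concentration with a prominent visual turbidity decrease; KE744/KE743 MICs compared.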

Assay [4] relates to Saccharomyces cerevisiae. As to the kind of experiment: Antifungal activity against Saccharomyces cerevisiae KE744 after 2 days by broth-microdilution method. The conditions noted are these: KE744, 48 h. Summed up:
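S. cerevisiae strain overexpressing GWT1 from the GAPDH promoter, grown in SD ura- medium at 30 °C for 1–2 days. Modified CLSI broth microdilution used 2×10^3–2×10^4 cells/mL. Final compound concentrations were 0.05–200 µg/mL from twofold DMSO dilutions, with 1% DMSO as control. Incubation was 30 °C for 2 days. MIC was the lowest concentration visibly and prominently reducing turbidity versus control.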

The test system of assay [5] is Saccharomyces cerevisiae. As to the kind of experiment: Antifungal activity against Saccharomyces cerevisiae KE743 […] after 2 days by broth-microdilution method. Conditions: KE743, 48 h. In outline: as §1

≈ marks a conversion by molar mass, not a printed value.

As to `Nc1ncccc1C(=O)NCc1ccc(Cc2ccccc2)s1`, the MIC (commonly the lowest concentration found to suppress growth) is 0.78 mg/L (≈ 2.41 µM) in the assay with Aspergillus fumigatus and 0.05 mg/L (≈ 0.155 µM) against Candida albicans [1]. The Ratio in the assay with Candida albicans [2] came to 2.

Regarding `O=C(NCc1ccc(Oc2cccc(F)c2)s1)c1ccc2ncccc2c1`, the results for the Ratio in the assay with Saccharomyces cerevisiae [3] and in the assay on Candida albicans [2] were 128 and 2, respectively. Besides, the MIC against Aspergillus fumigatus amounted to 1.56 mg/L (≈ 4.12 µM); with Candida albicans [1], 0.1 mg/L (≈ 0.264 µM); in the assay on Saccharomyces cerevisiae [4], 3.13 mg/L (≈ 8.27 µM); against Saccharomyces cerevisiae [5], 0.025 mg/L (≈ 0.0661 µM).

With `O=C(NCc1ccc(Oc2ccccc2)s1)c1cnc2[nH]ccc2c1`, the Ratio in the assay with Saccharomyces cerevisiae [3] is reported as over 64; in the assay with Candida albicans [2] it was 2. Also, the MIC in the assay on Aspergillus fumigatus was 3.13 mg/L (≈ 8.96 µM); with Candida albicans [1], 0.39 mg/L (≈ 1.12 µM); in the assay on Saccharomyces cerevisiae [4] it was over 12.5 mg/L; in the assay with Saccharomyces cerevisiae [5] it was 0.2 mg/L (≈ 0.572 µM).

Consider `Nc1ccc(C(=O)NCc2ccc(Oc3cccc(F)c3)s2)cn1`, for which, in the assay with Saccharomyces cerevisiae [3], the Ratio is over 8. In addition, the results for the MIC in the assay on Candida albicans [1], against Saccharomyces cerevisiae [4] and in the assay on Saccharomyces cerevisiae [5] were 1.56 mg/L (≈ 4.54 µM), over 12.5 mg/L and 1.56 mg/L (≈ 4.54 µM), respectively.

Consider `Nc1ncccc1C(=O)NCc1ccc(Oc2cccc(F)c2)s1`, for which the Ratio was 128 with Saccharomyces cerevisiae [3] and 2 in the assay with Candida albicans [2]. The MIC in the assay on Aspergillus fumigatus was 0.78 mg/L (≈ 2.27 µM); against Candida albicans [1], 0.05 mg/L (≈ 0.146 µM); with Saccharomyces cerevisiae [4] it was 12.5 mg/L (≈ 36.4 µM); against Saccharomyces cerevisiae [5] it was 0.1 mg/L (≈ 0.291 µM).

`Nc1ccc(C(=O)NCc2ccc(Oc3ccccc3)s2)c(N)n1`: the Ratio in the assay with Saccharomyces cerevisiae [3] is listed as over 8; in the assay on Candida albicans [2], 2. Further, the MIC is 1.56 mg/L (≈ 4.58 µM) against Aspergillus fumigatus, 0.78 mg/L (≈ 2.29 µM) with Candida albicans [1], over 12.5 mg/L in the assay with Saccharomyces cerevisiae [4] and 1.56 mg/L (≈ 4.58 µM) against Saccharomyces cerevisiae [5].

As to `Nc1ccc(C(=O)NCc2ccc(Oc3ccc(F)cc3)s2)c(N)n1`, the Ratio in the assay with Saccharomyces cerevisiae [3] came to 16; in the assay with Candida albicans [2], 2. The MIC was found to be 0.78 mg/L (≈ 2.18 µM) against Aspergillus fumigatus, 0.39 mg/L (≈ 1.09 µM) in the assay with Candida albicans [1], 12.5 mg/L (≈ 34.9 µM) in the assay with Saccharomyces cerevisiae [4] and 0.78 mg/L (≈ 2.18 µM) in the assay with Saccharomyces cerevisiae [5].

Molecule `CCCCc1ccc(Cc2nccc3ccccc23)cc1` displayed an MIC with Candida albicans [1] of 1.56 mg/L (≈ 5.66 µM).

On to `C[C@@H]1[C@H](O)[C@@H](C)/C=C/C=C/C=C/C=C/C=C/C=C/C=C/[C@H](O[C@@H]2O[C@H](C)[C@@H](O)[C@H](N)[C@@H]2O)C[C@@H]2O[C@](O)(C[C@@H](O)C[C@@H](O)[C@H](O)CC[C@@H](O)C[C@@H](O)CC(=O)O[C@H]1C)C[C@H](O)[C@H]2C(=O)O` [AMPHOTERICIN B], for which the Ratio with Saccharomyces cerevisiae [3] is 1. For the same molecule, the MIC against Aspergillus fumigatus is 0.78 mg/L (≈ 0.844 µM); with Candida albicans [1], 1.56 mg/L (≈ 1.69 µM); in the assay on Saccharomyces cerevisiae [4] it was 0.78 mg/L (≈ 0.844 µM); in the assay on Saccharomyces cerevisiae [5], 0.78 mg/L (≈ 0.844 µM).

Regarding `OC(Cn1cncn1)(Cn1cncn1)c1ccc(F)cc1F` [FLUCONAZOLE], in the assay with Saccharomyces cerevisiae [3], the Ratio came to 1. The MIC against Candida albicans [1] worked out at 0.39 mg/L (≈ 1.27 µM); against Saccharomyces cerevisiae [4], 6.25 mg/L (≈ 20.4 µM); against Saccharomyces cerevisiae [5], 6.25 mg/L (≈ 20.4 µM).
